Screening data: PubChem BioAssay, The Scripps Research Institute Molecular Screening Center
Rows were chosen to be rich in hits. Some 3.1% of all compounds tested hit in one or more screens of this group.
OX1R antag-1 = antagonists of human orexin 1 receptor | AID 434989 | 330,000 compounds, 0.43% hits | inhibition, % at 5 µM | O43613 | CHO/OX1R cells, Fluo-8 calcium fluorescence, orexin A;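 active = inhibition above its plate's threshold, mean inhibition of all tested compounds on the plate plus 3 SD, cut at about 37% in these data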;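 also: 0% = orexin A challenge wells and 100% = SB-334867-A antagonist wells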
Target sequence (O43613 whole entry, looked up): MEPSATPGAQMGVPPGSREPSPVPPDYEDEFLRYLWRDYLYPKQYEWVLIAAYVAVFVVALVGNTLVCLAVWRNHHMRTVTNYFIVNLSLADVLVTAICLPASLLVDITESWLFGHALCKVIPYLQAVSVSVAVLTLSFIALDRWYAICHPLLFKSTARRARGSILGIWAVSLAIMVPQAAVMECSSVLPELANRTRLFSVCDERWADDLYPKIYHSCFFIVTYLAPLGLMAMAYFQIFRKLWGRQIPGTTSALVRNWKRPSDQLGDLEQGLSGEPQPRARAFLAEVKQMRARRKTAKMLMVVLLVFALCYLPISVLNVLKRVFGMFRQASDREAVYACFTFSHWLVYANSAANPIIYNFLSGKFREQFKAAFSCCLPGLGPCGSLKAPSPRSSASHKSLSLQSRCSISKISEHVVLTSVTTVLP
GalR3 antag = human GalR3 antagonism; O60755; inhibition, % at 3 µM; 360,000 compounds, 0.44% hits; HEK293 GalR3-CNG cAMP membrane potential fluorescence; galR3 body fused to GalR1 C-terminus; AID 651719;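 active = inhibition above the screen-wide average plus 3 SD, cut at about 13% in these data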;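 also: forskolin and galanin both at EC90 stimulate the cells; cAMP rise reported by CNG channel membrane potential dye signal; 0% = forskolin plus galanin with DMSO and 100% = forskolin alone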
CHO parental Ca = counter-screen: ATP calcium response change in parental CHO cells; parental CHO-K1, ATP-induced calcium, Fluo-8 fluorescence; inhibition, % at 5.6 µM; 330,000 compounds, 0.63% hits;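 active = inhibition above that plate's mean sample inhibition plus 3 SD, cut at about 26% in these data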;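 also: 0% = ATP-challenged DMSO wells and 100% = DMSO wells without ATP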
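Assay system: untransfected parental CHO cell line. Also added: ATP agonist challenge. Dosing: one dose, 5.6 µM nominal. Measured by: Fluo-8 fluorescence. Read-out: % inhibition. Benchmarks: ATP wells versus no-ATP DMSO wells. Repeats: no replicates.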
OX1R antag-2 = antagonists of human orexin 1 receptor (OX1R). O43613. OX1R-expressing cells, FRET antagonist read-out. inhibition, % at 6.6 µM. 330,000 compounds, 1.8% hits. AID 485270; in the data active = inhibition mostly above about 38%, no sharp cut-off; inactive = mostly below about 40%;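 also: 0% = agonist challenge alone and 100% = reference antagonist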
GPR7 antag = human neuropeptides B/W receptor 1 antagonism; GPR7-expressing cells, fluorescence antagonist assay; inhibition, % at 4.4 µM; P48145; 290,000 compounds, 1.1% hits; AID 1861; in the data active = inhibition above about 16%, passing the limit was not always enough;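 also: cells stimulated with the agonist NPW; 0% = agonist with vehicle and 100% = vehicle without agonist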
OX1R HTRF conf = OX1R (human) antagonism, HTRF confirmed. shares compounds with OX1R antag-2. OX1R-expressing cells, HTRF antagonist assay. inhibition, % at 6.6 µM. 1,800 compounds, 49% hits; in the data active = inhibition above about 55%;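 also: CHO cells expressing OX1R stimulated with orexin A at about EC80; 0% = agonist challenge alone and 100% = reference antagonist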
CHO-K1 HTRF cnt = signal in parental CHO-K1 cells, OX1R antagonist counter-screen; shares compounds with OX1R antag-2; HTRF counterscreen; inhibition, % at 6.6 µM; 1,800 compounds, 48% hits; AID 493232; in the data active = inhibition above about 17%;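 also: 0% = agonist challenge with vehicle and 100% = vehicle alone without agonist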
* hit, by the source's call; x = no result given.

SMILES | OX1R antag-1 | GalR3 antag | CHO parental Ca | OX1R antag-2 | GPR7 antag | OX1R HTRF conf | CHO-K1 HTRF cnt
CN1CCN(c2nc(-c3ccncc3)nc3ccccc23)CC1 | -12.0 | -4.4 | 3.9 | 22.6 | -7.9 | x | x
COC(=O)C1=C(C)N(Cc2ccccc2C(F)(F)F)C(=NCc2ccc(OC)cc2)NC1c1ccccc1C(F)(F)F (stereo not drawn) | x | -5.5 | x | x | x | x | x
Cc1cccc(C(C)C)c1NC(=O)COC(=O)CCC(=O)N(CC(C)C)c1c(N)n(CC(C)C)c(=O)[nH]c1=O | x | -6.7 | x | x | x | x | x
C#CCOCC1CN(C)C(=O)O1 (stereo not drawn) | x | -4.8 | x | x | x | x | x
O=C1NC(c2ccc3c(c2)OCO3)c2c(-c3ccccc3)n[nH]c21 (stereo not drawn) | x | -2.2 | x | x | x | x | x
COc1ccc(NC(C)=O)cc1S(=O)(=O)NCc1ccc2c(c1)OCO2 | x | -6.2 | x | x | x | x | x
Cc1ccc(S(=O)(=O)Nc2ccc(C(=O)Nc3ccncc3)cc2)cc1 | -1.5 | -4.1 | -4.9 | 24.2 | 4.9 | x | x
O=[N+]([O-])c1ccc2c(c1)C(O)n1ncnc1S2 (stereo not drawn) | 1.8 | 7.2 | -0.8 | 107.9* | -16.6 | 37.3 | 48.5*
O=[N+]([O-])c1ccc(CN2CCCCCC2)cc1 | -11.9 | -9.9 | -3.6 | 22.8 | -8.8 | x | x
COC(=O)c1ccc(C(=O)N2CCCC(Nc3ccc(C(C)C)cc3)C2)cc1 (stereo not drawn) | -9.8 | -8.0 | 1.2 | 2.7 | 0.9 | x | x
CNC(=O)COC(=O)CNC(=O)c1cc(Cl)cc([N+](=O)[O-])c1 | 3.4 | -1.7 | 1.6 | 89.0* | -11.8 | 37.9 | 49.0*
COc1cccc(OC)c1C(=O)Nc1cccc(NC(=O)c2cccs2)c1 | -15.2 | -4.8 | -11.7 | 16.8 | -9.8 | x | x
CCCCN1C(=O)C(=O)NC[C@@H]1Cc1ccc(O)cc1 | x | -7.1 | x | x | x | x | x
O=C1OCc2cccc([N+](=O)[O-])c21 | 4.9 | -0.1 | 2.8 | 79.5* | -5.2 | 30.7 | 33.0*
c1ccc2c(-c3nc4ncccc4o3)cccc2c1 | -6.6 | -4.8 | -17.7 | 90.5* | -7.3 | 88.8* | 9.9
CN(C)C(=O)C[C@H]1C[C@@H]2c3cc(NC(=O)NC4CCCC4)ccc3O[C@@H]2[C@@H](CO)O1 | x | 4.1 | x | x | x | x | x
CCN(CC)c1ccc(NC(=O)c2ccc3c(c2)c(C)c(C)n3C)cc1 | -3.6 | -6.5 | -9.3 | 78.2* | 3.7 | 51.2 | 14.4
CC(=O)c1cccc(NC(=O)C2CC(=O)N(Cc3ccccc3)C2)c1 (stereo not drawn) | -18.1 | -4.6 | 8.2 | 8.5 | -9.8 | x | x
C[C@H]1CN([C@@H](C)CO)C(=O)CCCn2nncc2CO[C@@H]1CN(C)CC1CC1 | x | -4.2 | x | x | x | x | x
CC(C)Oc1ccc(S(=O)(=O)N2CCOCC2)cc1NC(=O)CSC(=S)N1CCCC1 | x | -3.0 | x | x | x | x | x
CCCCCCn1c(=O)n2n(c1=O)[C@@H]1CN(S(=O)(=O)c3ccc(C)cc3)C[C@]1(O)[C@@H](OC(=O)NCc1ccccc1)C2 | x | -1.7 | x | x | x | x | x
Cc1ccc2nc3c(cc(C#N)c(=O)n3-c3nccs3)c(=O)n2c1 | -12.6 | -2.9 | -4.3 | 168.9* | -6.4 | 90.1* | 77.3*
CN(CCCC(=O)NC1CC(C)(C)NC(C)(C)C1)S(=O)(=O)c1ccc([N+](=O)[O-])cc1 | -5.1 | 0.1 | -10.8 | 78.5* | -3.4 | 45.2 | 59.0*
CC(=O)N1CCc2cc(N=NC3=C(O)CCCC3=O)ccc21 | -7.4 | 8.5 | -2.9 | 151.9* | -5.9 | 74.0* | 81.7*
Cc1ccc(S(=O)(=O)NCCC(=O)N2CCN(c3cccc(Cl)c3)CC2)cc1C | -13.4 | -1.6 | -15.5 | 35.0 | -6.4 | x | x
COCCn1c(=N)c(C(=O)NCc2ccco2)cc2c(=O)n3cc(C)ccc3nc21 | -20.7 | 0.8 | -5.8 | 107.7* | 0.0 | 49.3 | 68.9*
O=C(Nc1ccc2oc(-c3ccccc3)nc2c1)C1CCCO1 (stereo not drawn) | 11.9 | -5.7 | -9.8 | 98.0* | -4.7 | 46.4 | 10.9
